Test results taken from ChEMBL document CHEMBL5576114, “Inhibition of DXR in the MEP pathway with lipophilic N-alkoxyaryl FR900098 analogs” (RSC Med Chem, 2024).
Active and inactive are the calls of the source. The rule behind the calls is not given here.

Legend:
Plasmodium falciparum [1] = experiment: Antiplasmodial activity against Plasmodium falciparum E1-C12 harboring with had1 mutation assessed as reduction in parasite growth by measuring DNA content after 3 days by PicoGreen staining based FLUOstar omega microplate reader analysis; type: functional, organism-based; conditions: time 3.0 day
How it was run: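 E1-C12 (had1) parasites, asynchronous, at 2% hematocrit in RPMI-1640/0.5% Albumax with hypoxanthine, under 5% O2/5% CO2/90% N2 at 37 °C. Started at 0.5% parasitemia and dosed at 1.2 nM–492.4 µM. After 3 days, DNA was stained with PicoGreen (ex 485/em 528). IC50 came from a 4-parameter fit; technical duplicates, biological triplicates.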

[2] = molecular target: T1, 1-deoxy-D-xylulose 5-phosphate reductoisomerase (Mycobacterium tuberculosis, UniProt P9WNS1); experiment: Inhibition of Mycobacterium tuberculosis DXR expressed in Escherichia coli BL21 CodonPlus (DE3)-RIL cells using DOXP as substrate in presence of NADPH by UV-visible spectrophotometry
T1 sequence (P9WNS1 whole entry): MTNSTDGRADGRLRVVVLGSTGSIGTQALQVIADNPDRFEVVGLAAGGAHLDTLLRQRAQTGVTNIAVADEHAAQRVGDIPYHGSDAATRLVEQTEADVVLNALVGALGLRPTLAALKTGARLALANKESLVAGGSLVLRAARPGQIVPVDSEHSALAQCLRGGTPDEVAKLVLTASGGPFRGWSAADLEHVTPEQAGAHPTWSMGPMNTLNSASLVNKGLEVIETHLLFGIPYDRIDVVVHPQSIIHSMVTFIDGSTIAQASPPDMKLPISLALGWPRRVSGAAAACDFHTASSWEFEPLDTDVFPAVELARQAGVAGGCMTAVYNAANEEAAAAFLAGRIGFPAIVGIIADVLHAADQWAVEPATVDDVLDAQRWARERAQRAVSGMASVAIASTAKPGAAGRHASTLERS

[3] = test system: Mycobacterium tuberculosis; experiment: Antibacterial activity against Mycobacterium tuberculosis H37Rv assessed as reduction in bacterial growth incubated for 2 weeks by macroscopic plate reader analysis; type: functional; conditions: 336 h
How it was run: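 H37Rv grown in 7H9 broth with 0.08% NaCl, 0.4% glucose, 0.05% casitone and 0.05% tyloxapol, then diluted 1:500. Compounds were made as 20 mg/mL DMSO stocks and run as eleven 2-fold serial dilutions. Plates were held 2 weeks at 37 °C and MIC99 was read macroscopically. Three independent measurements.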

[4] = molecular target: T2, 1-deoxy-D-xylulose 5-phosphate reductoisomerase (Mycobacterium tuberculosis) (UniProt P9WNS1); experiment: Inhibition of Mycobacterium tuberculosis DXR expressed in Escherichia coli BL21 CodonPlus (DE3)-RIL cells using DOXP as substrate at 100 uM in presence of NADPH by UV-visible spectrophotometry relative to control
T2 sequence (whole entry): T1 sequence (P9WNS1 whole entry)
How it was run: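 Recombinant MtbDXR (pET101/D-TOPO in E. coli BL21 CodonPlus (DE3)-RIL, IMAC-purified) at 0.89 µM in 100 mM MES pH 6.5, 25 mM MgCl2, 150 µM NADPH, 47 µM DOXP, 37 °C. Inhibitor was tested at a single 100 µM. NADPH oxidation was followed at 340 nm, and percent remaining activity was reported. Technical duplicates.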

[5] = molecular target: T3, 1-deoxy-D-xylulose 5-phosphate reductoisomerase, apicoplastic (Plasmodium falciparum (isolate 3D7)) (UniProt Q8IKG4); experiment: Inhibition of Plasmodium falciparum DXR expressed in Escherichia coli BL21 CodonPlus (DE3)-RIL cells using DOXP as substrate at 100 uM in presence of NADPH by UV-visible spectrophotometry relative to control
T3 sequence (whole entry): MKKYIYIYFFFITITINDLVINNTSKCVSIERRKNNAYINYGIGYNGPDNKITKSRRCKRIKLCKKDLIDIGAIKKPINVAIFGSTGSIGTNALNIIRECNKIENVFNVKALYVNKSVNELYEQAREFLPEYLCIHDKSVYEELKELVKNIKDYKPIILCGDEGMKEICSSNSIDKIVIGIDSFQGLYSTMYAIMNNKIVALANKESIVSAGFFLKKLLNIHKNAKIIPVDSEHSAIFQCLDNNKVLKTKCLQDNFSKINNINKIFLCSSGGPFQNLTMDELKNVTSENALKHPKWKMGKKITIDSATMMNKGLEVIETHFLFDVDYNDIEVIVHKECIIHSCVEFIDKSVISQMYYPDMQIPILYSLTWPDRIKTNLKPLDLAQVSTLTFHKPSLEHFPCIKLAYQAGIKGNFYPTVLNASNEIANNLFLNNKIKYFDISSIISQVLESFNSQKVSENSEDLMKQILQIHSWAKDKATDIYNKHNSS
How it was run: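 PfDXR single-point test at 100 µM inhibitor. Conditions: 0.86 µM IMAC-purified enzyme, 100 mM Tris pH 7.8, 25 mM MgCl2, 150 µM NADPH, 37 °C. Reaction was started with 144 µM DOXP, and NADPH oxidation was monitored at 340 nm. Percent remaining activity was reported; technical duplicates.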

Plasmodium falciparum [6] = experiment: Antiplasmodial activity against Plasmodium falciparum E1-C12 harboring with had1 mutation assessed as reduction in parasite growth by measuring DNA content after 3 days in presence of IPP by PicoGreen staining based FLUOstar omega microplate reader analysis; type: functional, organism-based; conditions: time 3.0 day
How it was run: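 IPP rescue in had1 E1-C12 parasites: 125 µM IPP was present for the whole assay. Cultures at 2% hematocrit in Albumax-supplemented RPMI, 5% O2/5% CO2, 37 °C, started at 0.5% parasitemia. Inhibitors were dosed at 1.2 nM–492.4 µM, and growth was read after 3 days by PicoGreen fluorescence. 4-parameter fit; duplicate wells, biological triplicates.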

[7] = molecular target: T4, 1-deoxy-D-xylulose 5-phosphate reductoisomerase, apicoplastic (Plasmodium falciparum (isolate 3D7), UniProt Q8IKG4); experiment: Inhibition of Plasmodium falciparum DXR expressed in Escherichia coli BL21 CodonPlus (DE3)-RIL cells using DOXP as substrate in presence of NADPH by UV-visible spectrophotometry
T4 sequence (Q8IKG4 whole entry): T3 sequence (whole entry)

Plasmodium falciparum [8] = experiment: Antiplasmodial activity against Plasmodium falciparum 3D7 assessed as reduction in parasite growth by measuring DNA content after 3 days by PicoGreen staining based FLUOstar omega microplate reader analysis; type: functional, organism-based; conditions: 3D7, 72 h
How it was run: (§1)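 Asynchronous cultures in 2% hematocrit, RPMI-1640 complete medium with 0.5% Albumax, under 5% O2/5% CO2/90% N2 at 37 °C. Diluted to 0.5% parasitemia, inhibitors 1.2 nM to 492.4 µM added at start. Growth read after 3 days as DNA content by PicoGreen fluorescence (485/528 nm). IC50 from 4-parameter nonlinear regression; technical duplicate, biological triplicate.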

[9] = Cytotoxicity against human HepG2 cells assessed as reduction in cell viability after 24 hrs by Cell Titer Glo assay; type: toxicity, cell-based
How it was run: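 HepG2 cells in DMEM with 4 mM L-glutamine and 4.5 g/L glucose, trypsinized and plated from a 4×10^5 cells/mL suspension. Compounds were tested as two-fold dilutions from 100 to 0.1 µg/mL, with a DMSO-only control, in duplicate. After 24 h at 37 °C, 5% CO2, CellTiter-Glo luminescence was read after 20 min in the dark.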

Plasmodium falciparum [10] = experiment: Antiplasmodial activity against Plasmodium falciparum; type: functional, organism-based; how it was run: as §1
[11] = test system: Mycobacterium tuberculosis; experiment: Antibacterial activity against Mycobacterium tuberculosis H37Rv assessed as reduction in bacterial growth; type: functional
[12] = molecular target: T4, 1-deoxy-D-xylulose 5-phosphate reductoisomerase, apicoplastic; experiment: Inhibition of Plasmodium falciparum DXR
[13] = molecular target: T1, 1-deoxy-D-xylulose 5-phosphate reductoisomerase; experiment: Inhibition of Mycobacterium tuberculosis DXR using DXP as substrate preincubated for 10 mins followed by NADPH addition and measured after 5 mins by spectrophotometric assay

| Structure (SMILES) | Activity (Plasmodium falciparum [1]) | IC50 [2] | MIC [3] | inhibition [4] | inhibition [5] | Activity (Plasmodium falciparum [6]) | IC50 [7] | IC50 (Plasmodium falciparum [8]) | IC50 at 24 h [9] | IC50 (Plasmodium falciparum [10]) | MIC [11] | IC50 [12] | IC50 [13] |
| --- | --- | --- | --- | --- | --- | --- | --- | --- | --- | --- | --- | --- | --- |
| CC(=O)N(CCC(c1ccc(Cl)c(Cl)c1)P(=O)(O)O)OC(C)c1ccc(F)cc1 (stereo not drawn) | Active | 4780 nM | > 200 µM | > 90% | > 90% | inactive | 470 nM | 2420 nM | > 200000 nM | – | – | – | – |
| COc1ccc(C(C)ON(CCC(c2ccc(Cl)c(Cl)c2)P(=O)(O)O)C(C)=O)cc1 (stereo not drawn) | Active | 780 nM | > 98 µM | > 90% | > 90% | inactive | 110 nM | 300 nM | > 200000 nM | – | – | – | – |
| O=CN(O)CCCP(=O)(O)O [FOSMIDOMYCIN] | – | – | – | – | – | – | – | – | – | 1020 nM | > 500 µg/mL | – | – |
| CC(=O)N(O)CCCP(=O)(O)O [FR-900098] | – | – | – | – | – | – | – | – | – | – | > 500 µg/mL | 22 nM | 2910 nM |
